Source: PubChem (Sanford-Burnham Center for Chemical Genomics)
Apaf1 activ: activators of human Apaf-1 apoptosome, primary screen, biochemical, DEVD-Rh110 fluorescence, uHTS | AID 489031, 2010 | activity change, negative = activation, % at 20 µM | Apaf-1 apoptosome caspase-3 activation; active compounds read low | Apoptotic protease-activating factor 1 (Homo sapiens), O14727 | 330,000 compounds, 0.31% hits;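 active = activity change at or below -40% at 20 µM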
Target sequence (O14727 whole entry, looked up): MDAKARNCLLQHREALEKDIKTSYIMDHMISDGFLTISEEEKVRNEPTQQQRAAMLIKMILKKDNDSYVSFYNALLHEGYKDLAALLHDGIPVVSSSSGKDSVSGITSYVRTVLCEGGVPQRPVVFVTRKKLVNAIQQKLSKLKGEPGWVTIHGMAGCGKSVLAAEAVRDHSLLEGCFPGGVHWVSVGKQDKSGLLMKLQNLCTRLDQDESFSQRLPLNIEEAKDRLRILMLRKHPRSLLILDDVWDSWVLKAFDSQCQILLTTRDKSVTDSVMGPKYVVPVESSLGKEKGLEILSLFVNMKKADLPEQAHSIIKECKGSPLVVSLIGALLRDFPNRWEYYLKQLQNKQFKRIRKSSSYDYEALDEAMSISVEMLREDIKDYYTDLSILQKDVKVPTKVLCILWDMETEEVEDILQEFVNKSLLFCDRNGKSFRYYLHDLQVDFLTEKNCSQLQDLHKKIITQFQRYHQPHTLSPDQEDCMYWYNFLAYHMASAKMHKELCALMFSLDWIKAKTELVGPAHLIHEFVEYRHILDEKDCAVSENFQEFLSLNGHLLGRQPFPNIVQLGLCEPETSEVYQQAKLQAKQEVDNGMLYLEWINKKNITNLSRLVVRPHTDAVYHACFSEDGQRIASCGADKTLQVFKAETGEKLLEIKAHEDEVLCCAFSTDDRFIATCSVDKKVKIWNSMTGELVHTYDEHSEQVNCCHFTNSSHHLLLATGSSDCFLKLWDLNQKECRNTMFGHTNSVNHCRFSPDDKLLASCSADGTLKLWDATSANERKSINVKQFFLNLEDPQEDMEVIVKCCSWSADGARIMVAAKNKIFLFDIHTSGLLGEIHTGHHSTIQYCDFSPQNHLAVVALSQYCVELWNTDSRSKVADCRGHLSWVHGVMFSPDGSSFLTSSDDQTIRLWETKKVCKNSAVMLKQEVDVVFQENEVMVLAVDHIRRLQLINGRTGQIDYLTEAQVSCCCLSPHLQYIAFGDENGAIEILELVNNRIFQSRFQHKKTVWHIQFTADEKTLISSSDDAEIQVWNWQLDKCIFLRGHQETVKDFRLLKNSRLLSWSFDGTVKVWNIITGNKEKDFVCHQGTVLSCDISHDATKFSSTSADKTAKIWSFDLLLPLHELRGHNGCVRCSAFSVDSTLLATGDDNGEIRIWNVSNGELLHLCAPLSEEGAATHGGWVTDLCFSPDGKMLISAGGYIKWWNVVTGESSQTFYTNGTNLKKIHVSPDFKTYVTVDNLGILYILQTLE
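Assay system – biochemical Apaf-1 apoptosome reconstitution · Medium – 20 mM HEPES buffer, pH 7.5, containing CHAPS and BSA · Incubation – 30 min preincubation, 50 min reaction, room temperature · Measured by – Caspase-3-released Rh110 fluorescence, 540 nm emission, 480 nm excitation · Read-out – Caspase-3 cleavage activity downstream of Apaf-1 activation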
Rh110 interf act: Rh110 fluorescence interference by putative Apaf-1 activators, confirmation, artefact control for Apaf-1 activator project, biochemical, 20 µM. shares compounds with Apaf1 activ. quenched caspase reaction, Ex480/Em540. fluorescence interference (activity change), % at 20 µM, hits read low. 980 tested, under 10 active. AID 504616, 2011;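 active = mean activity change at or below -40% when tested at 20 µM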
Apaf-1 act conf2: Apaf-1 activators, single-dose retest, confirmation, biochemical, fluorescence, DEVD-Rh110, 20 µM. reconstituted apoptosome caspase-3 activity; active compounds read low. activity change, negative = activation, % at 20 µM. shares compounds with Apaf1 activ. 980 compounds, 5% hits;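 active = mean activity change at or below -40%, meaning activation of 40% or more, at 20 µM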
Apaf1 act interf: fluorescence interference of Apaf-1 activator hits, dose response, artefact control for Apaf-1 activator project; EC50, µM; fluorescence interference counterscreen, Apaf-1 activator assay; 55 tested, under 10 active; shares compounds with Apaf1 activ; call rule not given here
Hits are given with their value; n = inactive; x = not tested or not shown. Not all results are given here.

SMILES | Apaf1 activ | Rh110 interf act | Apaf-1 act conf2 | others
COc1ccc(S(=O)(=O)N2CCN(c3ccc4nnc(-c5ccccc5)n4n3)CC2)cc1 | n | x | x
c1nc(NCC2(N3CCOCC3)CCCCC2)c2ccsc2n1 | -313 | n | n
CC(C)C(C(=O)O)N1C(=O)/C(=C/C=C/c2ccco2)SC1=S (stereo not given) | n | x | x
O=C1C(Cl)=C(NCc2cccnc2)C(=O)c2ccccc21 | n | x | x
Cc1cc(C(C)(C)CC(C)(C)C)ccc1OCCOCC[N+](C)(C)Cc1ccccc1 | n | x | x
CCO[C@@H]1OC(C(=O)N2CCN(Cc3ccc4c(c3)OCO4)CC2)=C[C@H](c2ccc(C(F)(F)F)cc2)[C@H]1CCCO | n | x | x
COC(=O)CCC(=O)OC1(C)C(=O)C=C2C=C(C3CC3)N(CCc3ccccn3)C=C2C1=O (stereo not given) | n | x | x
CC(C)COc1ccc(C(=O)Nc2scc(-c3ccc(Cl)cc3Cl)c2C(N)=O)cc1 | n | x | x
O=C(Cc1cccc(C(F)(F)F)c1)OCC(=O)N1CCN(S(=O)(=O)c2ccc(Cl)cc2)CC1 | n | x | x
COc1ccc(C(=O)Nc2ccccc2C(=O)NC(Cc2ccc(O)cc2)C(=O)NNC(=O)c2ccccc2Cl)cc1 (stereo not given) | -48 | n | n
CCCCCC#CCC#CCC#CCC#CCCCC(=O)O | n | x | x
CN1CCN(C2=C(NS(=O)(=O)c3ccccc3)C(=O)c3ccccc3C2=O)CC1 | n | x | x
CCCCC[n+]1ccn(C2=C([O-])c3ccccc3C(=O)/C2=N\S(=O)(=O)c2ccc(Cl)cc2)c1 | n | x | x
CC(C)[N+]1(C)[C@@H]2CC[C@H]1CC(OC(=O)C(CO)c1ccccc1)C2 (stereo not given in full) | n | x | x
CC(=O)c1ccc(NC(=O)CSc2cn[nH]n2)cc1 | -294 | n | n
CC(C)=C1C2C=CC1C1C(=O)N(c3ccc4c(c3)OCO4)C(=O)C21 (stereo not given) | -71 | n | n
Cc1ccccc1OCCNc1cc(N2CC(C)NC(C)C2)ccc1[N+](=O)[O-] (stereo not given) | n | x | x
O=C(NNc1ccccc1C(F)(F)F)c1cccs1 | -107 | n | n
COC(=O)CCC(=O)OC1(C)C(=O)C2=CN(CCCOC(C)C)C(c3ccc(OC)cc3)=CC2=C(Br)C1=O (stereo not given) | n | x | x
Nc1ccc(C(=O)O)cc1 | n | x | x
Fc1ccc(NC(=S)Nc2cccc3ccccc23)cc1 | n | x | x
Cc1ccc(S(=O)(=O)/N=C2\C=C(Nc3cccc(C(=O)O)c3)C(=O)c3ccccc32)cc1 | n | x | x
COc1ccc2[nH]c(=O)c(CNc3ccccc3OC)cc2c1 | n | x | x
CC1=NN(c2ccc(S(=O)(=O)O)cc2Cl)C(=O)C1 | n | x | x
CS(=O)(=O)N(Cc1ccc(C(=O)NN=C2CCCCCC2)cc1)c1ccccc1 | -481.9 | n | n
SMILES | Apaf1 activ | Rh110 interf act | Apaf-1 act conf2 | others
Cn1c(=O)c2c(-c3ccc(C(C)(C)C)cc3)n(N3CCOCC3)cc2n(C)c1=O | -60 | n | n
O=c1[nH]c(=O)n(C2CCCCCC2)c(O)c1C=NCc1ccc(F)cc1 | n | x | x
CC(C)(C)c1cc(C(=O)N2CCN(c3ncccn3)CC2)ccn1 | -50 | n | n
Cc1ccc(NC2=C/C(=N/S(=O)(=O)c3cccs3)c3ccccc3C2=O)cc1 | n | x | x
CN(C)CCCN(C(=O)c1ccco1)c1nc2ccc(F)cc2s1 | -99 | n | n
CCCCCCSc1cc(-c2nc3ccc(C)cn3c2NCCCC)ccc1OC | n | x | x
CCOC(=O)N1CCN(c2ccc([N+](=O)[O-])cc2)CC1 | -141.8 | n | n
N#Cc1c(N2CCCC2)nc(N)c2c(N)nc(N3CCCC3)cc12 | n | x | x
CCN(CC)c1ccc(/C=N/N2CCN(Cc3ccccc3)CC2)c(O)c1 | -50 | n | n
CC(C)N(C(=O)[C@H]1C[C@H](CC(=O)NCCCN(C)C)C(=O)N2CCc3c([nH]c4cc(-c5ccco5)ccc34)[C@]12C)C(C)C | n | x | x
Cc1cccc(CC(=O)NCCn2c(C)cc3ccccc32)c1 | n | x | x
COc1ccnc(Oc2ccc(F)cc2)c1C#N | -47 | n | n
Cc1sc2ncnc(N3CCC(C(=O)N(C)CC(=O)Nc4ccccc4Cl)CC3)c2c1C | n | x | x
CC(C)[C@@H]1CN=C(N)N1C[C@@H]1CCCN1C[C@H](C)N1C[C@@H](Cc2ccccc2)N(CCc2ccc(Cl)c(Cl)c2)C1=N | n | x | x
ONc1cccnc1-n1nc(C(F)(F)F)cc1C(F)(F)F | n | x | x
Cc1ccccc1C(=O)N1CCC(n2nccc2NC(=O)CCOc2ccccc2)CC1 | -187 | n | n
NC1(C#Cc2ccc3oc(=O)c(-n4cc(-c5ccsc5)nn4)cc3c2)CCCCC1 | n | x | x
CCc1ccccc1OCC(=O)Nc1ccc(N2CCCC2)cc1C | n | x | x
O=C(CSc1cn[nH]n1)Nc1nc2ccccc2s1 | -285 | n | n
COc1ccc(CN2CCN(C(c3ccc(F)cc3)c3ccc(F)cc3)CC2)c(OC)c1OC | n | x | x
CC(C)Oc1cccc(C(=O)Nc2ncn[nH]2)c1 | -48 | n | n
COc1cc(C2Nc3cccc4cccc(c34)N2)cc(OC)c1OC(C)=O | n | x | x
COC(=O)C1=C(C)N(Cc2ccccc2)C(=NCCc2c[nH]c3ccccc23)N[C@H]1c1cccc(C(F)(F)F)c1 | n | x | x
CCOc1ccc(OCc2ccc(C(=O)Nc3cccnc3)cc2)cc1 | -51 | n | n
Cc1cnc(C(=O)Nc2ccc(C)c(S(=O)(=O)N(C)C)c2)cn1 | -47 | n | n
SMILES | Apaf1 activ | Rh110 interf act | Apaf-1 act conf2 | others
CC1=NN(c2ccc(C)cc2)C(=O)/C1=C\c1ccc(Br)s1 | n | x | x
CCOc1ccc(NC(=O)CN(C)C(=O)c2ccc(COc3ccccc3)cc2)cc1OCC | n | x | x
COc1cc([N+](=O)[O-])cc(/C=N/NC(=O)C(C)Nc2cccc3ccccc23)c1O (stereo not given) | n | x | x
CC1CC(C)(C)CC2(C1)NC(=O)N(CC(=O)Nc1ccc3[nH]c(=O)[nH]c3c1)C2=O (stereo not given) | n | x | x
C=CCNC(C(=O)Nc1cccc(OC)c1)c1ccccc1 (stereo not given) | n | x | x
O=C(NC1CC1)C1=C[C@H](c2ccc(C(F)(F)F)cc2)C[C@H](OCCCCO)O1 | n | x | x
O=C(COc1ccccc1)NCC(=O)NC1CCCCC1 | -40 | n | n
COc1cc(-c2ccc(Nc3ccccc3C(=O)O)c(OC)c2)ccc1Nc1ccccc1C(=O)O | n | x | x
O=C(/C=C/c1ccc([N+](=O)[O-])cc1)/C=C/c1ccco1 | n | x | x
CN1CCN(c2ccc(NC(=O)COc3ccccc3)cc2Cl)CC1 | n | x | x
Cc1cc(C)cc(NC2=C(N)C(=O)c3ccccc3C2=O)c1 | n | x | x
COc1ccc(NC(=O)CSc2nc3c(c(-c4cccs4)c2C#N)CN(C)CC3)cc1OC | n | x | x
